{"data": "Measured values of several laboratories", "target": "Delta-type opioid receptor (Oprd1, Rattus norvegicus, UniProt P33533)", "setting": "cell membranes", "note": "Lines come from different studies, so protocols differ. pKi: −log10 of the molar value."}
{"Structure (SMILES)": "Cc1cc(O)cc(C)c1C[C@H](N)C(=O)N[C@@H]1CCN(C(=O)c2ccccc2)c2ccc(Cc3ccc4ccccc4c3)cc21", "assay": "GTPγS binding, antagonist", "endpoint": "Kb", "result": "15 nM"}
{"Structure (SMILES)": "Cc1cc(O)cc(C)c1C[C@H](C)C(=O)N[C@@H]1CCCCC[C@@H](C(N)=O)NC(=O)[C@H](Cc2ccccc2)NC(=O)[C@H](Cc2ccccc2)NC1=O", "assay": "ligand displacement, radioligand", "endpoint": "pKi", "result": 7.73}
{"Structure (SMILES)": "Cc1cccc(C)c1C[C@H](NC(=O)[C@@H](CCCNC(=N)N)NC(=O)[C@@H](N)Cc1c(C)cc(O)cc1C)C(=O)N[C@@H](CCCCN)C(N)=O", "assay": "ligand displacement, radioligand", "endpoint": "pKi", "result": 6.98}
{"Structure (SMILES)": "N=C(N)NCCC[C@H]1NC(=O)[C@H](Cc2ccc(O)cc2)NC(=O)[C@H](CCCCN)NC(=O)[C@H](Cc2ccccc2)NC1=O", "assay": "ligand displacement, radioligand", "endpoint": "pKi", "result": 7.19}
{"Structure (SMILES)": "Cc1cc(O)cc(C)c1C[C@H](N)C(=O)N1CCc2ccc(Cc3ccccc3N)cc2C1", "assay": "ligand displacement, radioligand", "endpoint": "pKi", "result": 8.05}
{"Structure (SMILES)": "NC(N)=Nc1ccc2[nH]c3c(c2c1)C[C@@]1(O)[C@H]2Cc4ccc(O)c5c4[C@@]1(CCN2CC1CC1)[C@H]3O5", "assay": "ligand displacement, radioligand", "endpoint": "pKi", "result": 8.54}
{"Structure (SMILES)": "Cc1cc(O)cc(C)c1C[C@H](C)C(=O)N[C@@H]1C/C=C\\CC[C@@H](C(N)=O)NC(=O)[C@H](Cc2ccccc2)NC(=O)[C@H](Cc2ccccc2)NC1=O", "assay": "ligand displacement, radioligand", "endpoint": "pKi", "result": 8.12}
{"Structure (SMILES)": "Cc1cc(O)cc(C)c1C[C@H](N)C(=O)N1CCc2ccc(Cc3cccc([N+](=O)[O-])c3)cc2C1", "assay": "ligand displacement, radioligand", "endpoint": "pKi", "result": 8.60}
{"Structure (SMILES)": "Cc1cc(O)cc(C)c1C[C@H](N)C(=O)N[C@H](CCCNC(=N)N)C(=O)N[C@@H](Cc1c(C)cccc1C(C)C)C(=O)N[C@@H](CCCCN)C(N)=O", "assay": "ligand displacement, radioligand", "endpoint": "pKi", "result": 7.11}
{"Structure (SMILES)": "Cc1cc(O)cc(C)c1C[C@H](N)C(=O)N1CCc2ccc(Cc3cccc(N)c3)cc2C1", "assay": "ligand displacement, radioligand", "endpoint": "pKi", "result": 8.26}
{"Structure (SMILES)": "Cc1cc(O)cc(C)c1C[C@H](N)C(=O)N[C@@H]1CCN(S(C)(=O)=O)c2ccc(CN3CCc4ccccc4C3)cc21", "assay": "GTPγS binding, antagonist", "endpoint": "Kb", "result": "0.85 nM"}
{"Structure (SMILES)": "Cc1cccc(Cc2ccc3c(c2)CN(C(=O)[C@@H](N)Cc2c(C)cc(O)cc2C)CC3)c1", "assay": "ligand displacement, radioligand", "endpoint": "pKi", "result": 8.52}
{"Structure (SMILES)": "Cc1cc(C)c(C[C@H](NC(=O)[C@@H](CCCNC(=N)N)NC(=O)[C@@H](N)Cc2c(C)cc(O)cc2C)C(=O)N[C@@H](CCCCN)C(N)=O)c(C)c1", "assay": "ligand displacement, radioligand", "endpoint": "pKi", "result": 6.48}
